The RNAGym collection of RNA variant scans (doi:10.1038/s41586-018-0170-7)

B1: tRNA (parent)
chain: GUUCCGUUGGCGUAAUGGUAACGCGUCUCCCUCCUAAGGAGAAGACUGCGGGUUCGAGUCCCGUACGGAACG

Variants of: B1
Experiment: yeast fitness, log relative to wild type (ln ratio); higher = fitter; tRNA-Arg(CCU), competitive growth, 37 C, 1 M NaCl
Method in brief: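 Variants were counted by 125 bp paired-end Illumina sequencing after pools of a combinatorial tRNA-Arg(CCU) library, held on a HIS3 centromeric plasmid in BY4742 lacking the chromosomal gene, grew ~6.5 generations (~26.5 h) in SC-HIS 1M NaCl at 37 °C. Each genotype's fitness is the natural log of its generations relative to the wild type's. Generations were OD-scaled log2 output/input frequencies, inverse-variance weighted over replicates.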

Row | Variant | yeast fitness (ln)
1 | G1A U2G C46U C66U A70G C71U | -0.161
2 | G1A U2G C27U A43C C66A C71U | -0.377
3 | G1A U2G A43C C46U C66U A70U C71U | -0.242
4 | G1A U2G C27U C66U A69G A70G C71U | -0.416
5 | G1A U2G C27U A69G A70U | -0.188
6 | G1A U2G C27U A69G A70G | -0.242
7 | G1A U2G A43C C46U A70G C71U | -0.342
8 | G1A U2G C27U C46U C66A | -0.0584
9 | G1A U2G C27U C46U C66U | -0.185
10 | G1A U2G C27U A43C C46U C66U A69G A70G | -0.282
11 | G1A U2G C27U A43C C46U C66U A69G A70U | -0.462
12 | G1A U2G A43C C46U A69G A70G C71U | -0.226
13 | G1A U2G A43C C66U A70U C71U | -0.333
14 | G1A U2G C27U A43C C46U C66A A70G C71U | -0.224
15 | G1A U2G C46U A69G A70U C71U | -0.0215
16 | G1A U2G A43C C66A A70G C71U | -0.333
17 | G1A U2C G6U C27U C46U C66U A70U C71U | -0.284
18 | G1A U2C G6U C46U A70G | -0.239
19 | G1A U2C G6U C46U A70U | -0.0682
20 | G1A U2G C66U A69G A70U C71U | -0.435
21 | G1A U2C G6U C46U A69G A70G C71U | -0.15

Row | Variant | yeast fitness (ln)
22 | G1A U2G A43C C46U C66A A70U C71U | -0.168
23 | G1A U2G C27U A43C C66A A69G A70G | -0.27
24 | G1A U2G A43C A69G A70G | -0.172
25 | G1A U2G A43C A69G A70U | -0.159
26 | G1A U2G A43C C46U C66A A70G | -0.26
27 | G1A U2G A43C C46U C66A A70U | -0.125
28 | G1A U2C G6U C27U C46U C66A A70U | -0.0687
29 | G1A U2C G6U C27U C46U C66A A70G | -0.0541
30 | G1A U2C G6U C46U C66A A69G A70G C71U | -0.0207
31 | G1A U2G C27U A43C C46U A69G C71U | -0.239
32 | G1A U2C G6U C71U | -0.159
33 | G1A U2C G6U C27U C46U C66A A69G A70G C71U | -0.0613
34 | G1A U2G C27U C66A C71U | -0.147
35 | G1A U2G C27U C66A A69G A70U | -0.187
36 | G1A U2C G6U C46U C66U A70U C71U | -0.203
37 | G1A U2C G6U C27U A43C C66U A69G A70U C71U | -0.42
38 | G1A U2G C27U A43C C46U C66A A70U | -0.175
39 | G1A U2G C27U A43C C46U C66A A70G | -0.178
40 | G1A U2C G6U C46U C66U A70G C71U | -0.0224
41 | G1A U2C G6U C66A A70U | -0.234
42 | G1A U2C G6U C66A A70G | -0.0212

Row | Variant | yeast fitness (ln)
43 | G1A U2G C27U C66A A70G C71U | -0.306
44 | G1A U2C G6U C66A C71U | -0.115
45 | G1A U2G C27U A43C C66A A70G C71U | -0.317
46 | G1A U2G C27U A43C C46U A69G A70U C71U | -0.399
47 | G1A U2C G6U C46U A70G C71U | -0.00847
48 | G1A U2G C27U A43C C46U A69G A70G | -0.22
49 | G1A U2G C27U A43C C46U A69G A70U | -0.161
50 | G1A U2G C27U A43C C46U C66A A69G C71U | -0.315
51 | G1A U2G A43C C46U C66A A70G C71U | -0.187
52 | G1A U2G A43C C46U A69G C71U | -0.18
53 | G1A U2G C66A A69G A70G C71U | -0.235
54 | G1A U2G A43C C46U C66A A69G A70G C71U | -0.24
55 | G1A U2G C27U C46U | -0.0532
56 | G1A U2C G6U C27U C66A A70G | -0.141
57 | G1A U2G C27U A43C A70U C71U | -0.167
58 | G1A U2G C46U C66U | -0.0764
59 | G1A U2G C27U C66U A69G A70U | -0.35
60 | G1A U2G C27U C66U A69G A70G | -0.26
61 | G1A U2G C27U C46U C66U A70U | -0.123
62 | G1A U2G C27U C46U C66U A70G | -0.167
63 | G1A U2C G6U C46U | 0.0116

Row | Variant | yeast fitness (ln)
64 | G1A U2G A43C C46U C71U | -0.115
65 | G1A U2G C27U A43C C46U A69G | -0.212
66 | G1A U2C G6U C27U C46U C66A A69G A70U | -0.116
67 | G1A U2G C66A C71U | -0.0937
68 | G1A U2G C27U A43C C46U C66U A69G C71U | -0.383
69 | G1A U2G C27U C46U C66A A69G A70G C71U | -0.247
70 | G1A U2C G6U C46U C66A A70U | -0.184
71 | G1A U2C G6U C46U C66A A70G | -0.0166
72 | G1A U2G C66U A69G A70G C71U | -0.165
73 | G1A U2G C27U C66A A70U | -0.165
74 | G1A U2G C27U C66A A70G | -0.25
75 | G1A U2G C27U A43C C66A A69G C71U | -0.297
76 | G1A U2C G6U C27U A43C C66A A70G C71U | -0.0539
77 | G1A U2C G6U C27U C46U A69G A70G | -0.176
78 | G1A U2C G6U C27U C46U A69G A70U | -0.219
79 | G1A U2C G6U C66A A69G A70U | 0.0124
80 | G1A U2C G6U C66A A69G A70G | -0.126
81 | G1A U2G C27U A43C C46U A70U C71U | -0.0479
82 | G1A U2G C27U A70G C71U | -0.371
83 | G1A U2G C27U C66A A70U C71U | -0.243
84 | G1A U2G A43C C46U C66A A69G A70U C71U | -0.233
